Each structure is given as a SMILES string. Where only a bound is given, the exact number is not on record here.

Sequence of Caspase-8 (Q14790 217-374 limits assumed): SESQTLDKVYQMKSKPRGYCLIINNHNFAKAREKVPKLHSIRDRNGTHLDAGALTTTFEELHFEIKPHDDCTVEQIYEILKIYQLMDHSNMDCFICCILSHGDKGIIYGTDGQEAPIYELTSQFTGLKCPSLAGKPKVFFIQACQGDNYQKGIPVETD
Sequence of Caspase-8 (Q14790 385-479 limits assumed): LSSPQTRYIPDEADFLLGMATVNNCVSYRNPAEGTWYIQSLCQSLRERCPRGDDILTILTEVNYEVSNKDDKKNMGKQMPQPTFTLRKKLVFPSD

The target in the first test is T1, Caspase-1 (Homo sapiens, UniProt P29466).
T1 sequence (P29466 whole entry): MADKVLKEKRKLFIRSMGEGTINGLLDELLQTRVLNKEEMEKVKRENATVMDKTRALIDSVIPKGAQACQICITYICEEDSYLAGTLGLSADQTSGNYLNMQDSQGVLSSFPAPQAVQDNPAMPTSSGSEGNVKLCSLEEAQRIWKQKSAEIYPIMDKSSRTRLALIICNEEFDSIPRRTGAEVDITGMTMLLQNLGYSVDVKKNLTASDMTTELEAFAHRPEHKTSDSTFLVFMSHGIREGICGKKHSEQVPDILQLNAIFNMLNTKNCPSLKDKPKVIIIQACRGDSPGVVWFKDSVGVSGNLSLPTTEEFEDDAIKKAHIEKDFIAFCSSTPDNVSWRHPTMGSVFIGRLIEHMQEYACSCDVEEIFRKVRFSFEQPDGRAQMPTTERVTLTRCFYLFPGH
The experiment in a line: Inhibition of human recombinant caspase 1. In outline: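 Recombinant human caspase-1 stored at -80 °C as aliquots and used at 1:20 dilution; enzyme preincubated with inhibitor (Ki determinations). Substrate Ac-Trp-Glu-His-Asp-AMC, 5 μM final. AMC release followed kinetically, excitation 380 nm, emission 460 nm.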
As a reminder, the Ki is a measure of affinity in units of concentration, obtained from inhibition or displacement. For the molecule `CC(C)[C@H](NC(=O)c1ccc2ccccc2c1)C(=O)N[C@@H](C)C(=O)N[C@H](CCCc1ccccc1)CC(=O)O`, the Ki is greater than 50 µM.
One may read the IC50 as the concentration needed to halve the response being measured. On to `CC(C)[C@H](NC(=O)c1ccc2ccccc2c1)C(=O)N[C@@H](C)C(=O)N[C@H](C=O)CC(=O)O`, for which the IC50 stood at 0.0002 µM.
On to `CC(C)[C@H](NC(=O)c1ccc2ccccc2c1)C(=O)N[C@@H](C)C(=O)N[C@H](CNC1CCCCC1)CC(=O)O`, for which the Ki is 0.945 µM.
On the same count and under the same terms, under `CC(C)[C@H](NC(=O)c1ccc2ccccc2c1)C(=O)N[C@@H](C)C(=O)N[C@@H](CC(=O)O)CN(C)C1CCCCC1` stands 0.128 µM; under `CC(C)[C@H](NC(=O)c1ccc2ccccc2c1)C(=O)N[C@@H](C)C(=O)N[C@H](CNCc1ccc(O)cc1)CC(=O)O`, 1.37 µM; under `CC(C)[C@H](NC(=O)c1ccc2ccccc2c1)C(=O)N[C@@H](C)C(=O)N[C@H](CNCc1ccc2c(c1)OCO2)CC(=O)O`, 0.209 µM.
Still for that read-out and setting: under `CC(C)[C@H](NC(=O)c1ccc2ccccc2c1)C(=O)N[C@@H](C)C(=O)N[C@H](CNCc1ccc(C(N)=O)cc1)CC(=O)O` stands 1.82 µM.
Take `CC(C)[C@H](NC(=O)c1ccc2ccccc2c1)C(=O)N[C@@H](C)C(=O)N[C@H](CNCc1ccccc1O)CC(=O)O`: the Ki was 0.047 µM.
Same read-out and setting: under `CC(C)[C@H](NC(=O)c1ccc2ccccc2c1)C(=O)N[C@@H](C)C(=O)N[C@H](CNCc1ccccc1F)CC(=O)O` stands 1.2 µM; under `CC(C)[C@H](NC(=O)c1ccc2ccccc2c1)C(=O)N[C@@H](C)C(=O)N[C@H](CNCc1ccccc1)CC(=O)O`, 0.6 µM.
For the molecule `CC(C)[C@H](NC(=O)c1ccc2ccccc2c1)C(=O)N[C@@H](C)C(=O)N[C@@H](CC(=O)O)CN(C)Cc1ccccc1`, the Ki is 1.89 µM.
Still for that read-out and setting: under `COc1ccccc1CNC[C@H](CC(=O)O)NC(=O)[C@H](C)NC(=O)[C@@H](NC(=O)c1ccc2ccccc2c1)C(C)C` stands 0.965 µM.

Another test addresses Caspase-8 (Homo sapiens, UniProt Q14790). As to the kind of experiment: Inhibition of caspase 8.
As to `CC(C)[C@H](NC(=O)c1ccc2ccccc2c1)C(=O)N[C@@H](C)C(=O)N[C@H](CNCc1ccccc1O)CC(=O)O`, the IC50 amounted to 100 µM.

The values above are taken from ChEMBL document CHEMBL1157618, “Noncovalent tripeptidyl benzyl- and cyclohexyl-amine inhibitors of the cysteine protease caspase-1” (J Med Chem, 2010).
